Measurements: ChEMBL document CHEMBL1135400, “Alpha2-adrenoreceptors profile modulation and high antinociceptive activity of (S)-(-)-2-[1-(biphenyl-2-yloxy)ethyl]-4,5-dihydro-1H-imidazole” (J Med Chem, 2002)

Columns and labels:
[1] = target: T1, Adrenergic receptor alpha-2 (Rattus norvegicus) (UniProt P22086+P19328+P22909); test: pKb value using clonidine as agonist for Alpha-2 adrenergic receptor; format: functional
Summary of the method: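 Prostatic rat vas deferens held under 0.1 Hz electrical stimulation, with prazosin, propranolol (1 µM) and cocaine (10 µM) present. Compounds lacking agonist activity were tested against clonidine. Dose ratios were taken at clonidine ED50 at one antagonist concentration, tested six times. Dissociation constant by the van Rossum method.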

[2] = target: T2, Adrenergic receptor alpha-2 (Rattus norvegicus, UniProt P22086+P19328+P22909); test: Displacement of [3H]clonidine from Alpha-2 adrenergic receptor of rat cortex membrane
T2 sequence (P22086 whole entry): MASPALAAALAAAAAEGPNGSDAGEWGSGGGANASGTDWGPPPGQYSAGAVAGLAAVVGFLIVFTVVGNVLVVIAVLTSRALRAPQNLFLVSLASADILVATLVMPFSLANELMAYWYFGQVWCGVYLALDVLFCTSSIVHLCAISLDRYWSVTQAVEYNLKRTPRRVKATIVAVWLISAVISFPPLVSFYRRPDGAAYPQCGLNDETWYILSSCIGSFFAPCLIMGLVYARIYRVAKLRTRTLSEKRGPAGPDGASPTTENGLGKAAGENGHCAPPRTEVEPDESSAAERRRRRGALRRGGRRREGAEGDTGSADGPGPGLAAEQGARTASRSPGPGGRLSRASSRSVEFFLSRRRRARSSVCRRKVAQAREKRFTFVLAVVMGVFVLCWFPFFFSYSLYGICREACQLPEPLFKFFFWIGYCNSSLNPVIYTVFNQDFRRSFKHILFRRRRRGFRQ
T2 sequence (P19328 whole entry): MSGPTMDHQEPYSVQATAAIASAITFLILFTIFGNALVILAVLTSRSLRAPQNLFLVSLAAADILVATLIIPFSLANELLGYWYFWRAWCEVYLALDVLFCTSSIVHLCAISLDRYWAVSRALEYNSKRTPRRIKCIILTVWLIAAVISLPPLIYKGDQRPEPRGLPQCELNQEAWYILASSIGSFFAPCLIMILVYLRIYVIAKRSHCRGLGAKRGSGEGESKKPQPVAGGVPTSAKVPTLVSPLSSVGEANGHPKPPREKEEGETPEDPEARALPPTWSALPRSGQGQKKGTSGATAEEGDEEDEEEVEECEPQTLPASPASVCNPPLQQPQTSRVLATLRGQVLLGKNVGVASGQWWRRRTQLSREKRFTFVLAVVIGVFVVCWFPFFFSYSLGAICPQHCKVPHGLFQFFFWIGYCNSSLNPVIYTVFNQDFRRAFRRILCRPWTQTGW
T2 sequence (P22909 whole entry): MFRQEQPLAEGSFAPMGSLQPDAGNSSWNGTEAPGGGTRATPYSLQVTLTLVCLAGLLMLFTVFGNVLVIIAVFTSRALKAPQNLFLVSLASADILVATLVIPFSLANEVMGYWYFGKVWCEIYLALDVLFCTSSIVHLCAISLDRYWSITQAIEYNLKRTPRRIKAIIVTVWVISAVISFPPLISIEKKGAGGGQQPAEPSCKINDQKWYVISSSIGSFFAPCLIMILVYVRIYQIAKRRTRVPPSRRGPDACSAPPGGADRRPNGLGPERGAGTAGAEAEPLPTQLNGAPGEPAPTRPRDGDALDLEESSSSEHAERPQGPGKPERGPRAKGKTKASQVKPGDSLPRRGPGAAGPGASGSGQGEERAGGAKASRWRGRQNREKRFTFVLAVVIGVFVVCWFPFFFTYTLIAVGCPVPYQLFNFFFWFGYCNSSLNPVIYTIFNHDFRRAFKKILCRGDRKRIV
Summary of the method: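 Rat cerebral cortex membranes (200 µg protein) in 50 mM Tris-HCl pH 7.4, 5 nM [3H]clonidine, 10–12 competitor concentrations, 45 min at 25 °C; GF/B filtration, scintillation counting. Nonspecific binding with 10 µM phentolamine. Triplicate points; IC50 by nonlinear regression, Ki by Cheng–Prusoff, curves repeated at least three times, pKi ± SEM.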

[3] = target: T1, Adrenergic receptor alpha-2 (Rattus norvegicus); test: Antilog of the difference between pD2 of Alpha-2 adrenergic receptor and pD2 of Alpha-1 adrenergic receptor
[4] = Relative binding affinity for Alpha-2 adrenergic receptor and I2 imidazoline binding site (Antilog of the difference between pKi)
Summary of the method: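 Ratio from two radioligand assays. α2: rat cortex membranes with 5 nM [3H]clonidine, nonspecific binding with 10 µM phentolamine. I2: rabbit kidney membranes with 5 nM [3H]idazoxan, adrenoreceptors masked by 10 µM norepinephrine, nonspecific binding with 10 µM cirazoline. Both assays 45 min at 25 °C, Ki by Cheng–Prusoff.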

[5] = target: T3, Adrenergic receptor alpha-1 (Rattus norvegicus) (UniProt P15823+P23944+P43140); test: pKb value using (-)-norepinephrine as agonist for Alpha-1 adrenergic receptor
[6] = target: Imidazoline I2 binding sites (Oryctolagus cuniculus); test: Displacement of [3H]idazoxan from imidazoline receptor I-2 binding sites in rabbit kidney membrane
[7] = target: T3, Adrenergic receptor alpha-1 (Rattus norvegicus); test: Inhibition of Alpha-1 adrenergic receptor twitch response in rat vas deferens in presence of cirazoline, pD2 is -log ED50; format: tissue-based
[8] = target: T1, Adrenergic receptor alpha-2 (Rattus norvegicus); test: pD2 is -log ED50 required to produce 50% inhibition of the twitch response in rat vas deferens (intrinsic activity in presence of cirazoline) for Alpha-2 adrenergic receptor; format: tissue-based; conditions: in the assay text read “clonidine” for “cirazoline”
Summary of the method: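 Prostatic portion (12 mm) of male rat vas deferens (125–150 g) at 37 °C under 95% O2/5% CO2, 1 g load. Bath contains 0.54 mM MgCl2, prazosin, 1 µM propranolol and 10 µM cocaine.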

[9] = target: T1, Adrenergic receptor alpha-2 (Rattus norvegicus); test: pD2 is -log ED50 required to produce 50% inhibition of the twitch response in rat vas deferens (intrinsic activity in presence of clonidine) for Alpha-2 adrenergic receptor; format: tissue-based
Summary of the method: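 Prostatic portion (12 mm) of male albino rat (125–150 g) vas deferens, 37 °C, O2/CO2 95%/5%, 1 g loading tension. Physiological salt solution had 0.54 mM MgCl2, prazosin ([…]), propranolol (1 µM) and cocaine (10 µM). Field stimulation was 0.1 Hz, 3 ms, 10–15 V, recorded isometrically.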

Row | pKb [1] | Log Ki [2] | Ratio [3] | Ratio [4] | pKb [5] | Log Ki [6] | pD2 [7] | pD2 [8] | Structure (SMILES) | pD2 [9]
1 | 5.81 | -7.5 | 0.78 | 5.8 | 5.92 | -6.74 | – | – | CC(Oc1ccc(-c2ccccc2)cc1)C1=NCCN1 (centres undefined) | –
2 | 6.87 | -6.8 | – | 47.9 | – | -5.12 | 5.99 | – | CC(Oc1ccccc1Cc1ccccc1)C1=NCCN1 (centres undefined) | –
3 | – | -6.92 | 135 | 2.2 | – | -6.57 | 4.53 | 6.66 | CC(Oc1cccc(-c2ccccc2)c1)C1=NCCN1 (centres undefined) | –
4 | – | -7 | 42.7 | 126 | – | -4.9 | 6.73 | – | CC(Nc1ccccc1-c1ccccc1)C1=NCCN1 (centres undefined) | 8.36
5 | 6.38 | -7.14 | – | 0.46 | – | -7.48 | 4.89 | – | c1ccc(NCC2=NCCN2)cc1 [PHENAMAZOLINE] | –
6 | 7.14 | -6.52 | – | 0.66 | – | -6.7 | 5.27 | – | c1ccc(Cc2ccccc2OCC2=NCCN2)cc1 | –
7 | – | -7.1 | – | – | – | – | 6.68 | – | c1ccc(-c2ccccc2OCC2=NCCN2)cc1 | 8.46
8 | – | -6.45 | 29.5 | 2.3 | – | -6.09 | 6.37 | – | c1ccc(-c2ccccc2NCC2=NCCN2)cc1 | 7.84

Row | Structure (SMILES) | pKb [1] | Log Ki [2] | Ratio [3] | Ratio [4] | pKb [5] | Log Ki [6] | pD2 [7] | pD2 [8] | pD2 [9]
9 | CC(Oc1ccccc1)C1=NCCN1 (centres undefined) | 7.29 | -7.01 | – | 27.5 | – | -5.57 | 5.2 | – | –
10 | C[C@@H](Oc1ccccc1-c1ccccc1)C1=NCCN1 | – | -7 | – | – | – | – | 6.23 | – | 7.4
11 | C[C@H](Oc1ccccc1-c1ccccc1)C1=NCCN1 | – | -7.5 | – | – | – | – | 7.51 | – | 8.55
12 | c1ccc(OCC2=NCCN2)cc1 | 6.71 | -7.28 | – | – | – | – | 5.26 | – | –
13 | CC(Oc1ccccc1-c1ccccc1)C1=NCCN1 (centres undefined) [BIPHENYLINE] | – | -7.91 | – | – | – | – | 7.2 | – | 8.52
